MT stabilizer: microtubule stabilization, imaging screen. hit rate 0.83% among 200,000. HeLa tubulin immunostaining HCS, 24 h; share of cells brighter than vehicle mean+2SD. % tubulin-high responders, % at 10 µM;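 active means plate Z-score above 3 for both tubulin-high and condensed-nucleus cell shares, with cell loss under 80%, at 10 µM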;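 further: anti alpha tubulin signal scored within the nucleus-defined area of each cell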
TLR9-MyD88 inh: inhibitors of human TLR9-MyD88 binding; CHO BLA complementation TLR9-MyD88, CCF4 FRET ratio; inhibition, % at 4.98 µM; hit rate 0.21% among 340,000;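 active means inhibition above the mean over all tested compounds plus 3 SD, cut at about 21% in these data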
b-catenin transl: modulators of beta-catenin nuclear translocation; nuclear translocation activity, % at 5 µM; hit rate 0.3% among 190,000; HeLa beta-catenin nuclear translocation, immunofluorescence imaging;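 active means nuclear translocation activity above 50% at 5 µM, with a well cell count of 50 or more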;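 further: per-cell ratio of nuclear to cytoplasmic median beta-catenin stain intensity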
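Test system: human HeLa cells, native beta-catenin. Compound dosing: 5 µM primary single dose, 0.1% DMSO, 0.02–20 µM confirmation series. Incubation: compound exposure 24 h at 37°C. Detection: beta-catenin immunostaining with DAPI counterstain, 20x imaging, 6 fields/well. Read-out basis: Nuclear/cytoplasmic beta-catenin signal ratio, % activation.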
NOD2 RIPK2 PPI: NOD2-RIPK2 protein interaction inhibition; O43353; CHO BLA complementation NOD2-RIPK2, CCF4 ratio; inhibition, % at 4.98 µM; hit rate 0.38% among 360,000; in the data active means inhibition above about 21%
Target sequence (O43353 whole entry, looked up): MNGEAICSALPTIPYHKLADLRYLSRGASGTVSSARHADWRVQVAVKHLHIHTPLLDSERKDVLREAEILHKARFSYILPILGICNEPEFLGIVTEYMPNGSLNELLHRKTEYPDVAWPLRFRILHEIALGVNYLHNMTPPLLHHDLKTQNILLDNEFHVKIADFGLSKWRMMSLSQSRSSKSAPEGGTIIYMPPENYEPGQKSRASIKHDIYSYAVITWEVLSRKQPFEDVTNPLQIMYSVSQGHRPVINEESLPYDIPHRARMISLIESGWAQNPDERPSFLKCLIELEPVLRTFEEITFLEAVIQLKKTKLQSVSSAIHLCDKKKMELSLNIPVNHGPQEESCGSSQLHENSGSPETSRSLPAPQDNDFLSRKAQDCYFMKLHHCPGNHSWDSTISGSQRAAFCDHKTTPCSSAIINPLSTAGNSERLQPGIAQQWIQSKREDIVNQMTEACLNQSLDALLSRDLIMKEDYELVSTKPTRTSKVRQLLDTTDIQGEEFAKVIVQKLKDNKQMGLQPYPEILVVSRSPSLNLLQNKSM
Hsp70 act: transcriptional activators of Hsp70. activation, % at 10 µM. HeLa Hsp70 promoter luciferase reporter, luminescence; scaled: vehicle 0, proteasome-inhibitor control 100%. hit rate 0.04% among 200,000;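 active means activation above the mean across all tested compounds plus 3 SD, cutoff set per campaign, cut at about 5.5% in these data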
TLR4-MyD88 BLA: inhibitors of human TLR4-MyD88 binding; O00206+Q99836; HeLa CL3-4 TLR4/MyD88 BLA complementation, FRET ratio; inhibition, % at 8.4 µM; hit rate 0.18% among 200,000; AID 861; in the data active means inhibition above about 25%
TLR4 MyD88 cnf: confirmation of human TLR4-MyD88 binding inhibitors | AID 941 | hit rate 50% among 350 | HeLa CL3-4 BLA complementation, CCF4 FRET ratio | inhibition, % at 8.4 µM | shares compounds with TLR4-MyD88 BLA;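 active means mean inhibition across three repeat runs above about 25% carried over from the earlier screen, limit read from the data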
BLA inh HeLa: beta-lactamase inhibition flagged in TLR4-MyD88 counter-screen; HeLa BLA reporter, CCF4 FRET ratio; shares compounds with TLR4-MyD88 BLA; AID 1237; inhibition, % at 8.4 µM; hit rate 63% among 350;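 active means mean inhibition over three repeats above about 26% taken from the earlier screen, limit read from the data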;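 further: HeLa cells stably expressing beta-lactamase reporter as counterscreen for TLR4-MyD88 inhibitors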
Hsp70 act DR: activates Hsp70 transcription in dose response | shares compounds with Hsp70 act | HeLa hsp70.1pr-luc reporter, luciferase luminescence | calls only at 99 µM | hit rate 10% among 70 | AID 1252;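 active means over 50% activation at some tested dose; inactive means under 50% activation at every tested dose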
Hits are given with their value. This is a sample that favours compounds with a hit; in the whole collection about 1% have one here.

Screening CC(C)(C)c1ccc(-n2nc(C#N)c(Cl)cc2=O)cc1 returned MT stabilizer inactive, b-catenin transl inactive, NOD2 RIPK2 PPI 72, Hsp70 act 16, TLR4-MyD88 BLA 42, TLR4 MyD88 cnf 30, BLA inh HeLa inactive and Hsp70 act DR inactive.
Screening O=C1CC(c2ccc(Cl)cc2)Oc2ccc(Cl)cc21 (stereo unspecified) returned TLR9-MyD88 inh inactive and NOD2 RIPK2 PPI inactive.
Screening CCOC(=O)C1CCN(S(=O)(=O)c2ccc3c4c(cccc24)C(=O)N3)CC1 returned MT stabilizer inactive, TLR9-MyD88 inh inactive, NOD2 RIPK2 PPI inactive, Hsp70 act inactive and TLR4-MyD88 BLA inactive.
Screening N#Cc1ccccc1Cn1cc(/C=N/Nc2ccc([N+](=O)[O-])cn2)c2ccccc21 returned MT stabilizer inactive, TLR9-MyD88 inh inactive, b-catenin transl inactive, NOD2 RIPK2 PPI inactive, Hsp70 act inactive, TLR4-MyD88 BLA 46, TLR4 MyD88 cnf 40 and BLA inh HeLa 79.
`CC1(C(=O)NS(=O)(=O)c2cccs2)CCN1C(=O)Cc1ccccc1` (stereo unspecified) gave NOD2 RIPK2 PPI inactive.
`COc1ccc(C(=O)N(Cc2ccco2)Cc2cc3cc(C)ccc3[nH]c2=O)cc1OC` gave MT stabilizer inactive, TLR9-MyD88 inh inactive, NOD2 RIPK2 PPI inactive, Hsp70 act inactive and TLR4-MyD88 BLA inactive.
Cc1ccc2nc(Cl)c(/C=N/Nc3nc(C)cc(C)n3)c(=O)n2c1 was read as MT stabilizer inactive, TLR9-MyD88 inh inactive, NOD2 RIPK2 PPI inactive, Hsp70 act inactive, TLR4-MyD88 BLA 33, TLR4 MyD88 cnf inactive and BLA inh HeLa 28.
C[C@H]1CN([C@@H](C)CO)C(=O)CCCn2nncc2CO[C@H]1CN(C)S(=O)(=O)c1ccc(Oc2ccccc2)nc1 was read as TLR9-MyD88 inh inactive and NOD2 RIPK2 PPI inactive.
COCCNc1nc(SCC(=O)N2CCN(c3ccccc3OC)CC2)nc2ccccc12 was read as MT stabilizer inactive, TLR9-MyD88 inh inactive, b-catenin transl inactive, NOD2 RIPK2 PPI inactive, Hsp70 act inactive, TLR4-MyD88 BLA 25, TLR4 MyD88 cnf inactive and BLA inh HeLa inactive.
Screening O=C(Nc1ccc([N+](=O)[O-])cc1)c1ccc(S(=O)(=O)N2CCCC2)cc1 returned TLR9-MyD88 inh inactive and NOD2 RIPK2 PPI inactive.
For O=C(CCCn1c(=O)[nH]c2ccsc2c1=O)N1CCN(Cc2ccc3c(c2)OCO3)CC1 the results were MT stabilizer inactive, TLR9-MyD88 inh inactive, b-catenin transl inactive, NOD2 RIPK2 PPI inactive, Hsp70 act inactive, TLR4-MyD88 BLA 26, TLR4 MyD88 cnf inactive and BLA inh HeLa inactive.
Screening Cc1cccc(N2C(=O)/C(=C\c3ccc(C(=O)O)cc3)c3ccccc3C2=O)c1 returned MT stabilizer inactive, TLR9-MyD88 inh inactive, b-catenin transl inactive, NOD2 RIPK2 PPI inactive, Hsp70 act inactive, TLR4-MyD88 BLA 45, TLR4 MyD88 cnf 32 and BLA inh HeLa 35.
`O=C(Nc1nccs1)c1cccc(N2C(=O)c3cccc4c([N+](=O)[O-])ccc(c34)C2=O)c1` gave MT stabilizer inactive, TLR9-MyD88 inh inactive, NOD2 RIPK2 PPI inactive, Hsp70 act inactive, TLR4-MyD88 BLA 28, TLR4 MyD88 cnf inactive and BLA inh HeLa 32.
C[C@H]1COc2cccc(N3CCC[C@H]3CO)c2S(=O)(=O)N1 was read as NOD2 RIPK2 PPI inactive.
`CC(=O)c1c(C)n([O-])c2cc(F)c(F)cc2[n+]1=O` gave MT stabilizer inactive, TLR9-MyD88 inh inactive, b-catenin transl inactive, NOD2 RIPK2 PPI inactive, Hsp70 act inactive, TLR4-MyD88 BLA 28.4, TLR4 MyD88 cnf 25.7 and BLA inh HeLa inactive.
For COC(=O)c1ccc(-c2nc3cc(Cl)c(N)cc3s2)cc1 the results were MT stabilizer inactive, TLR9-MyD88 inh inactive, b-catenin transl inactive, NOD2 RIPK2 PPI inactive, Hsp70 act inactive, TLR4-MyD88 BLA 38, TLR4 MyD88 cnf 44 and BLA inh HeLa 59.
O=C(Nc1ccc(S(=O)(=O)Nc2nccs2)cc1)c1cccc(N2C(=O)c3ccccc3C2=O)c1 was read as MT stabilizer inactive, TLR9-MyD88 inh inactive, b-catenin transl inactive, NOD2 RIPK2 PPI inactive, Hsp70 act inactive and TLR4-MyD88 BLA inactive.
For CCOc1cc(S(=O)(=O)NCc2ccc3c(c2)OCO3)c(C)cc1C the results were MT stabilizer inactive, TLR9-MyD88 inh inactive, NOD2 RIPK2 PPI inactive, Hsp70 act inactive and TLR4-MyD88 BLA inactive.
For CCN(CC)c1ccc2cc(-c3nnc(-c4ccccc4)o3)c(=O)oc2c1 the results were MT stabilizer inactive, TLR9-MyD88 inh inactive, b-catenin transl inactive, NOD2 RIPK2 PPI inactive, Hsp70 act inactive and TLR4-MyD88 BLA inactive.
Screening COc1ccc(C2C=C(c3ccccc3)Nc3nc(CCCO)nn32)cc1 (stereo unspecified) returned MT stabilizer inactive, b-catenin transl inactive, Hsp70 act inactive, TLR4-MyD88 BLA 26, TLR4 MyD88 cnf 26 and BLA inh HeLa 38.
Screening O=S1(=O)C=C(Sc2nc3ccccc3s2)c2ccccc21 returned MT stabilizer inactive, b-catenin transl inactive, Hsp70 act inactive, TLR4-MyD88 BLA 26, TLR4 MyD88 cnf inactive and BLA inh HeLa inactive.
Screening C=CCn1c(O)c(N=O)c2ccccc21 returned TLR9-MyD88 inh inactive, b-catenin transl inactive and NOD2 RIPK2 PPI inactive.
For COc1ccc(/C=C2\CC/C(=C\c3ccc(OC)cc3OC)C2=O)c(OC)c1 the results were MT stabilizer inactive, TLR9-MyD88 inh inactive, NOD2 RIPK2 PPI inactive, Hsp70 act inactive, TLR4-MyD88 BLA 32, TLR4 MyD88 cnf inactive and BLA inh HeLa 47.
For COc1ccc2[nH]cc(CCNC(=O)CCC3CCCCC3)c2c1 the results were TLR9-MyD88 inh inactive and NOD2 RIPK2 PPI inactive.
Screening O=[N+]([O-])c1ccc(N/N=C/c2ccc(OCc3cccc4ccccc34)cc2)nc1 returned MT stabilizer inactive, TLR9-MyD88 inh inactive, b-catenin transl inactive, NOD2 RIPK2 PPI inactive, Hsp70 act inactive, TLR4-MyD88 BLA 35, TLR4 MyD88 cnf 47 and BLA inh HeLa 82.
For Cc1cc(C(=O)OCC(=O)NC2CCCC2)c2ccccc2n1 the results were TLR9-MyD88 inh inactive and NOD2 RIPK2 PPI inactive.
O=C(C[C@@H]1C=C[C@H](NS(=O)(=O)c2ccccc2F)[C@@H](CO)O1)NCCCN1CCOCC1 was read as NOD2 RIPK2 PPI inactive.
Screening CCOC(=O)c1c(NC2=NS(=O)(=O)c3ccccc32)sc2c1CCC(C)C2 (stereo unspecified) returned MT stabilizer inactive, TLR9-MyD88 inh inactive, b-catenin transl inactive, NOD2 RIPK2 PPI inactive, Hsp70 act inactive, TLR4-MyD88 BLA 52, TLR4 MyD88 cnf inactive and BLA inh HeLa inactive.

Assay outcomes as filed in PubChem.
